From ChEMBL document CHEMBL3098130, “Discovery of Novel Putative Inhibitors of UDP-GlcNAc 2-Epimerase as Potent Antibacterial Agents” (ACS Med Chem Lett, 2013)
Converted amounts (≈) assume the structure as drawn.

What was measured:
[1] = system: Bacillus subtilis; experiment: Antibacterial activity against Bacillus subtilis 19659 assessed as growth inhibition measured for 3 days by broth microdilution method; type: functional
Outline: (§1)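 MIC by broth microdilution against a panel of Gram-positive and Gram-negative strains (ATCC-type numbers where given). Run in triplicate on three different days.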

[2] = system: Staphylococcus aureus; experiment: Antibacterial activity against Staphylococcus aureus 13709 assessed as growth inhibition measured for 3 days by broth microdilution method; type: functional; outline: as §1
[3] = system: Mus musculus; experiment: T>MIC in CD1 mouse at 50 mg/kg, ip bid; conditions: route intraperitoneal
Outline: (§2)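 Female CD-1 mice, single intraperitoneal dose of 25, 50 or 100 mg/kg; the 50 mg/kg BID group was dosed twice. Plasma levels were followed over time to derive tmax, Cmax, half-life, Vz, clearance and AUC. Time above MIC was taken against a 2000 ng/mL plasma threshold.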

[4] = system: Mus musculus; experiment: T>MIC in CD1 mouse at 100 mg/kg, ip; conditions: route intraperitoneal; outline: as §2
[5] = system: Mus musculus; experiment: T>MIC in CD1 mouse at 50 mg/kg, ip; conditions: route intraperitoneal; outline: as §2
[6] = system: Mus musculus; experiment: T>MIC in CD1 mouse at 25 mg/kg, ip; conditions: route intraperitoneal; outline: as §2
[7] = system: Mus musculus; experiment: Toxicity in CD1 mouse assessed as mortality at < 100 mg/kg, ip; type: organism-based; set-up: dose 100 mg/kg, route intraperitoneal; conditions: in vivo
Outline: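 Female CD-1 mice were given the compound intraperitoneally in the PK dose groups. Mortality and clinical observations were recorded.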

[8] = system: Mus musculus; experiment: AUC in CD1 mouse at 50 mg/kg, ip bid; type: ADME, organism-based, Plasma; set-up: dose 50 mg/kg, route intraperitoneal; conditions: in vivo; outline: as §2
[9] = system: Mus musculus; experiment: AUC in CD1 mouse at 100 mg/kg, ip; type: ADME, organism-based, Plasma; set-up: dose 100 mg/kg, route intraperitoneal; conditions: in vivo; outline: as §2
[10] = system: Mus musculus; experiment: AUC in CD1 mouse at 50 mg/kg, ip; type: ADME, organism-based, Plasma; set-up: dose 50 mg/kg, route intraperitoneal; conditions: in vivo; outline: as §2
[11] = system: Mus musculus; experiment: AUC in CD1 mouse at 25 mg/kg, ip; type: ADME, organism-based, Plasma; set-up: dose 25 mg/kg, route intraperitoneal; conditions: in vivo; outline: as §2
[12] = Clearance in CD1 mouse at 50 mg/kg, ip bid; type: ADME, organism-based; set-up: dose 50 mg/kg, route intraperitoneal; conditions: in vivo
Outline: (§3)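 Female CD-1 mice received the test compound intraperitoneally, either as a single dose (25, 50 or 100 mg/kg) or as 50 mg/kg BID. Exposure was followed over time, and clearance was reported in mL/h/kg together with tmax, Cmax, half-life, VZ and AUC.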

[13] = Clearance in CD1 mouse at 100 mg/kg, ip; type: ADME, organism-based; set-up: dose 100 mg/kg, route intraperitoneal; conditions: in vivo; outline: as §3
[14] = Clearance in CD1 mouse at 50 mg/kg, ip; type: ADME, organism-based; set-up: dose 50 mg/kg, route intraperitoneal; conditions: in vivo; outline: as §3
[15] = Clearance in CD1 mouse at 25 mg/kg, ip; type: ADME, organism-based; set-up: dose 25 mg/kg, route intraperitoneal; conditions: in vivo; outline: as §3
[16] = system: Mus musculus; experiment: Apparent volume of distribution in CD1 mouse at 50 mg/kg, ip bid; type: ADME, organism-based; set-up: dose 50 mg/kg, route intraperitoneal; conditions: in vivo; outline: as §2
[17] = system: Mus musculus; experiment: Apparent volume of distribution in CD1 mouse at 100 mg/kg, ip; type: ADME, organism-based; set-up: dose 100 mg/kg, route intraperitoneal; conditions: in vivo; outline: as §2
[18] = system: Mus musculus; experiment: Apparent volume of distribution in CD1 mouse at 50 mg/kg, ip; type: ADME, organism-based; set-up: dose 50 mg/kg, route intraperitoneal; conditions: in vivo; outline: as §2
[19] = system: Mus musculus; experiment: Apparent volume of distribution in CD1 mouse at 25 mg/kg, ip; type: ADME, organism-based; set-up: dose 25 mg/kg, route intraperitoneal; conditions: in vivo; outline: as §2
[20] = system: Mus musculus; experiment: Half life in CD1 mouse at 50 mg/kg, ip bid; type: ADME, organism-based; set-up: dose 50 mg/kg, route intraperitoneal; conditions: in vivo; outline: as §2
[21] = system: Mus musculus; experiment: Half life in CD1 mouse at 100 mg/kg, ip; type: ADME, organism-based; set-up: dose 100 mg/kg, route intraperitoneal; conditions: in vivo; outline: as §2
[22] = system: Mus musculus; experiment: Half life in CD1 mouse at 50 mg/kg, ip; type: ADME, organism-based; set-up: dose 50 mg/kg, route intraperitoneal; conditions: in vivo; outline: as §2
[23] = system: Mus musculus; experiment: Half life in CD1 mouse at 25 mg/kg, ip; type: ADME, organism-based; set-up: dose 25 mg/kg, route intraperitoneal; conditions: in vivo; outline: as §2
[24] = system: Mus musculus; experiment: Cmax in CD1 mouse at 50 mg/kg, ip bid; type: ADME, organism-based; set-up: dose 50 mg/kg, route intraperitoneal; conditions: in vivo; outline: as §2
[25] = system: Mus musculus; experiment: Cmax in CD1 mouse at 100 mg/kg, ip; type: ADME, organism-based; set-up: dose 100 mg/kg, route intraperitoneal; conditions: in vivo; outline: as §2
[26] = system: Mus musculus; experiment: Cmax in CD1 mouse at 50 mg/kg, ip; type: ADME, organism-based; set-up: dose 50 mg/kg, route intraperitoneal; conditions: in vivo; outline: as §2
[27] = system: Mus musculus; experiment: Cmax in CD1 mouse at 25 mg/kg, ip; type: ADME, organism-based; set-up: dose 25 mg/kg, route intraperitoneal; conditions: in vivo; outline: as §2
[28] = system: Mus musculus; experiment: Tmax in CD1 mouse at 50 mg/kg, ip bid; type: ADME, organism-based; set-up: dose 50 mg/kg, route intraperitoneal; conditions: in vivo; outline: as §2
[29] = system: Mus musculus; experiment: Tmax in CD1 mouse at 100 mg/kg, ip; type: ADME, organism-based; set-up: dose 100 mg/kg, route intraperitoneal; conditions: in vivo; outline: as §2
[30] = system: Mus musculus; experiment: Tmax in CD1 mouse at 50 mg/kg, ip; type: ADME, organism-based; set-up: dose 50 mg/kg, route intraperitoneal; conditions: in vivo; outline: as §2
[31] = system: Mus musculus; experiment: Tmax in CD1 mouse at 25 mg/kg, ip; type: ADME, organism-based; set-up: dose 25 mg/kg, route intraperitoneal; conditions: in vivo; outline: as §2
[32] = Inhibition of Bacillus anthracis UDP-GlcNAc 2-epimerase using UDP-GlcNAc as substrate preincubated for 15 mins by UDP-ManNAc dehydrogenase-coupled assay
[33] = Chemical stability in aqueous solution assessed as compound isomerization/degradation at pH 10 after 3 days by HPLC/NMR analysis; type: physicochemical; conditions: buffer, pH 10, 72 h
[34] = Aqueous solubility of the compound; type: physicochemical; conditions: buffer
[35] = system: Enterococcus faecium; experiment: Antibacterial activity against Enterococcus faecium 6569 assessed as growth inhibition measured for 3 days by broth microdilution method; type: functional; outline: as §1
[36] = system: Enterococcus faecalis; experiment: Antibacterial activity against Enterococcus faecalis 19433 assessed as growth inhibition measured for 3 days by broth microdilution method; type: functional; outline: as §1
[37] = system: Streptococcus agalactiae; experiment: Antibacterial activity against Streptococcus agalactiae 12386 assessed as growth inhibition measured for 3 days by broth microdilution method; type: functional; conditions: Streptococcus agalactiae, 12386, 72 h; outline: as §1
[38] = system: Staphylococcus epidermidis; experiment: Antibacterial activity against Staphylococcus epidermidis 13518 assessed as growth inhibition measured for 3 days by broth microdilution method; type: functional; conditions: Staphylococcus epidermidis, 13518, 72 h; outline: as §1
[39] = system: Proteus mirabilis; experiment: Antibacterial activity against Proteus mirabilis assessed as growth inhibition measured for 3 days by broth microdilution method; type: functional; outline: as §1
[40] = system: Acinetobacter baumannii; experiment: Antibacterial activity against Acinetobacter baumannii assessed as growth inhibition measured for 3 days by broth microdilution method; type: functional; outline: as §1
[41] = system: Bacillus atrophaeus; experiment: Antibacterial activity against Bacillus atrophaeus assessed as growth inhibition measured for 3 days by broth microdilution method; type: functional; outline: as §1
[42] = system: Shigella sonnei; experiment: Antibacterial activity against Shigella sonnei assessed as growth inhibition measured for 3 days by broth microdilution method; type: functional; outline: as §1
[43] = system: Serratia marcescens; experiment: Antibacterial activity against Serratia marcescens assessed as growth inhibition measured for 3 days by broth microdilution method; type: functional; outline: as §1
[44] = system: Candida albicans; experiment: Antifungal activity against Candida albicans assessed as growth inhibition measured for 3 days by broth microdilution method; type: functional; conditions: 72 h
[45] = system: Escherichia coli; experiment: Antibacterial activity against Escherichia coli assessed as growth inhibition measured for 3 days by broth microdilution method; type: functional; outline: as §1
[46] = system: Salmonella enterica; experiment: Antibacterial activity against Salmonella enterica assessed as growth inhibition measured for 3 days by broth microdilution method; type: functional; outline: as §1
[47] = system: Pseudomonas aeruginosa; experiment: Antibacterial activity against Pseudomonas aeruginosa assessed as growth inhibition measured for 3 days by broth microdilution method; type: functional; outline: as §1
[48] = Bacillus subtilis, 19659, 72 h, read-out: MIC
[49] = Staphylococcus aureus, 13709, 72 h, read-out: MIC

`O=C(O)[C@@H](Cc1ccccc1)N1C(=O)/C(=C\c2ccc(-c3ccc(Cl)c(Cl)c3)o2)NC1=S` gave an MIC [1, 48] of 6.8 µM (≈ 3.31 µg/mL) and an MIC [2, 49] of 6.8 µM (≈ 3.31 µg/mL).

For `O=C([O-])[C@H](Cc1ccccc1)N1C(=O)/C(=C\c2ccc(-c3ccc(Cl)c(Cl)c3)o2)NC1=S.[Na+]`, the “T>MIC” value [3] was 18.3 h, the “T>MIC” value [4] was 19.4 h and the “T>MIC” value [5] was 14.6 h. The “T>MIC” value [6] was 10.6 h, the Activity [7] was “Non-toxic” and the AUC [8] was 1050 µg·h/mL. The AUC [9] was 1800 µg·h/mL, the AUC [10] was 480 µg·h/mL and the AUC [11] was 170 µg·h/mL. It also gave a CL/F [12] of 0.783 mL/min/kg, a CL/F [13] of 0.917 mL/min/kg and a CL/F [14] of 1.67 mL/min/kg. The CL/F [15] was 2.33 mL/min/kg, the Vz [16] was 0.24 L/kg and the Vz [17] was 0.18 L/kg. It also gave a Vz [18] of 0.34 L/kg, a Vz [19] of 0.5 L/kg and a t1/2 [20] of 3.4 h. It also gave a t1/2 [21] of 2.2 h, a t1/2 [22] of 2.3 h and a t1/2 [23] of 2.4 h. It also gave a Cmax [24] of 320 µg/mL, a Cmax [25] of 490 µg/mL and a Cmax [26] of 140 µg/mL. It also gave a Cmax [27] of 68 µg/mL, a Tmax [28] of 3.08 h and a Tmax [29] of 4.8 min. For the same compound, the Tmax [30] was 0.5 h, the Tmax [31] was 4.8 min and the Ki [32] was 82 µM. For the same compound, the Stability [33] was “Stable”, the solubility [34] was “soluble” and the MIC [35] was 15.6 µM. The MIC [36] was 15.6 µM, the MIC [37] was 3.9 µM and the MIC [38] was 2 µM. It also gave an MIC [39] of over 25 µM, an MIC [40] of over 25 µM and an MIC [41] of 7.8 µM. For the same compound, the MIC [42] was over 25 µM, the MIC [43] was over 25 µM and the MIC [44] was over 25 µM. For the same compound, the MIC [45] was over 25 µM, the MIC [46] was over 25 µM and the MIC [47] was over 25 µM.

In the case of `O=C(O)[C@H](Cc1ccccc1)N1C(=O)/C(=C\c2ccc(-c3ccc(Cl)c(Cl)c3)o2)NC1=S`, the MIC [1] is reported as 6.8 µM (≈ 3.31 µg/mL) and the MIC [2] is reported as 6.8 µM (≈ 3.31 µg/mL).

For `O=C(O)[C@H](Cc1ccccc1)N1C(=O)/C(=C/c2ccc(-c3ccc(Cl)c(Cl)c3)o2)NC1=S`, the MIC [1, 48] was 6.8 µM (≈ 3.31 µg/mL) and the MIC [2, 49] was 6.8 µM (≈ 3.31 µg/mL).

Work on `O=C(O)[C@@H](Cc1ccccc1)N1C(=O)/C(=C/c2ccc(-c3ccc(Cl)c(Cl)c3)o2)NC1=S` yielded an MIC [1, 48] of 6.8 µM (≈ 3.31 µg/mL) and an MIC [2, 49] of 6.8 µM (≈ 3.31 µg/mL).
